Columns and labels:
[1] = target: T1, Nitric oxide synthase, inducible (Homo sapiens, UniProt P35228); experiment: Inhibition of cytokine-induced iNOS activity in human DLD1 cells at 10 uM after 24 hrs; assay type: cell-based; conditions: DLD-1
[2] = target: T1, Nitric oxide synthase, inducible; experiment: Inhibition of human iNOS expressed in human DLD1 cells after 1 hr; assay type: cell-based, DLD-1
How it was run: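 Human iNOS endogenously expressed in DLD-1 cells, eight compound concentrations. Incubated 1 h at 37 °C in 50 mM Hepes with 10 nM [3H]arginine, [14C]citrulline internal standard, β-NADP+, G6P, MgCl2, G6P dehydrogenase, FAD, FMN and BH4. [3H]citrulline was separated on cation-exchange resin and counted; AMT defined background.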

[3] = target: T2, Nitric oxide synthase 3 (Homo sapiens) (UniProt P29474); experiment: Inhibition of human eNOS expressed in insect SF9 cells at 10 uM after 1 hr
T2 sequence (whole entry): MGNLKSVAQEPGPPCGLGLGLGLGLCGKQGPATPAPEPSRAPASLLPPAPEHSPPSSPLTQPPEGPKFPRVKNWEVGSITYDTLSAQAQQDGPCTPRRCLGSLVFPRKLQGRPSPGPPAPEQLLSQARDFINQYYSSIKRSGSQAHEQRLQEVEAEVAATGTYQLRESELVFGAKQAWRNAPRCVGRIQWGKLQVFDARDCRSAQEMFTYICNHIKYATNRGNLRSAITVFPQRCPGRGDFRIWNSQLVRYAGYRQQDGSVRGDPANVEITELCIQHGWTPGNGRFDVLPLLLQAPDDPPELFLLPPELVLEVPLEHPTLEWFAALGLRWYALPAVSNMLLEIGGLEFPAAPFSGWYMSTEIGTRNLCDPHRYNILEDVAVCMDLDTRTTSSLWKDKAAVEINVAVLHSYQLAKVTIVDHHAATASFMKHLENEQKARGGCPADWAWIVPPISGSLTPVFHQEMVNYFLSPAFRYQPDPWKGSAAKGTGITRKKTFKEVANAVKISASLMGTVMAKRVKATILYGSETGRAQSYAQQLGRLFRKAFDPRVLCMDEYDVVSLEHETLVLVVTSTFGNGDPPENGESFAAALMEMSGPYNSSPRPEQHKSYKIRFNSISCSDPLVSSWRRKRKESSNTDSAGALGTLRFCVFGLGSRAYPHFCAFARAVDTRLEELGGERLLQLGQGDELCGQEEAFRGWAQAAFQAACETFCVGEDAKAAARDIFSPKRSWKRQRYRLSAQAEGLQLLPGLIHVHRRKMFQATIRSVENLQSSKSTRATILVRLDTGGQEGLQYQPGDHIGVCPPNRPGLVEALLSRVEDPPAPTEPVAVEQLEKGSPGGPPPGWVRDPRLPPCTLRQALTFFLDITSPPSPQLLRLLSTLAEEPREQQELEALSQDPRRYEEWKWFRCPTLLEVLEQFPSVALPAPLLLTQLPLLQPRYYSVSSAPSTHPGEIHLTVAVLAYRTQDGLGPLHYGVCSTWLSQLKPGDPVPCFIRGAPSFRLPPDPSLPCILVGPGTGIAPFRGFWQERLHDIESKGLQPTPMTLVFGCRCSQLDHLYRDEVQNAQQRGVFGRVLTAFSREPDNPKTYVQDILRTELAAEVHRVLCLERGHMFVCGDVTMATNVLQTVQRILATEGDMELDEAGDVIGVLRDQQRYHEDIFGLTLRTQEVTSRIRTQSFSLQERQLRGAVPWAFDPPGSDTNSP

Homo sapiens = species: Homo sapiens; experiment: Selectivity for human eNOS to human iNOS
How it was run: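 Ratio of eNOS IC50 to iNOS IC50, both from [3H]arginine→[3H]citrulline conversion. iNOS was endogenous to DLD-1 cells; eNOS was human recombinant expressed in SF9 cells. Each used 10 nM [3H]arginine with NADP+/G6P/FAD/FMN/BH4 cofactors in 50 mM Hepes for 1 h at 37 °C. The eNOS reaction also had calmodulin, CaCl2 and glutathione. Citrulline was separated by cation exchange and counted. IC50s came from eight concentrations, as geometric means of ≥3 runs.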

Nitric oxide synthase 1 [4] = target: T3, Nitric oxide synthase 1 (Homo sapiens, UniProt P29475); experiment: Inhibition of human nNOS expressed in insect SF9 cells at 10 uM after 1 hr
T3 sequence (P29475 whole entry): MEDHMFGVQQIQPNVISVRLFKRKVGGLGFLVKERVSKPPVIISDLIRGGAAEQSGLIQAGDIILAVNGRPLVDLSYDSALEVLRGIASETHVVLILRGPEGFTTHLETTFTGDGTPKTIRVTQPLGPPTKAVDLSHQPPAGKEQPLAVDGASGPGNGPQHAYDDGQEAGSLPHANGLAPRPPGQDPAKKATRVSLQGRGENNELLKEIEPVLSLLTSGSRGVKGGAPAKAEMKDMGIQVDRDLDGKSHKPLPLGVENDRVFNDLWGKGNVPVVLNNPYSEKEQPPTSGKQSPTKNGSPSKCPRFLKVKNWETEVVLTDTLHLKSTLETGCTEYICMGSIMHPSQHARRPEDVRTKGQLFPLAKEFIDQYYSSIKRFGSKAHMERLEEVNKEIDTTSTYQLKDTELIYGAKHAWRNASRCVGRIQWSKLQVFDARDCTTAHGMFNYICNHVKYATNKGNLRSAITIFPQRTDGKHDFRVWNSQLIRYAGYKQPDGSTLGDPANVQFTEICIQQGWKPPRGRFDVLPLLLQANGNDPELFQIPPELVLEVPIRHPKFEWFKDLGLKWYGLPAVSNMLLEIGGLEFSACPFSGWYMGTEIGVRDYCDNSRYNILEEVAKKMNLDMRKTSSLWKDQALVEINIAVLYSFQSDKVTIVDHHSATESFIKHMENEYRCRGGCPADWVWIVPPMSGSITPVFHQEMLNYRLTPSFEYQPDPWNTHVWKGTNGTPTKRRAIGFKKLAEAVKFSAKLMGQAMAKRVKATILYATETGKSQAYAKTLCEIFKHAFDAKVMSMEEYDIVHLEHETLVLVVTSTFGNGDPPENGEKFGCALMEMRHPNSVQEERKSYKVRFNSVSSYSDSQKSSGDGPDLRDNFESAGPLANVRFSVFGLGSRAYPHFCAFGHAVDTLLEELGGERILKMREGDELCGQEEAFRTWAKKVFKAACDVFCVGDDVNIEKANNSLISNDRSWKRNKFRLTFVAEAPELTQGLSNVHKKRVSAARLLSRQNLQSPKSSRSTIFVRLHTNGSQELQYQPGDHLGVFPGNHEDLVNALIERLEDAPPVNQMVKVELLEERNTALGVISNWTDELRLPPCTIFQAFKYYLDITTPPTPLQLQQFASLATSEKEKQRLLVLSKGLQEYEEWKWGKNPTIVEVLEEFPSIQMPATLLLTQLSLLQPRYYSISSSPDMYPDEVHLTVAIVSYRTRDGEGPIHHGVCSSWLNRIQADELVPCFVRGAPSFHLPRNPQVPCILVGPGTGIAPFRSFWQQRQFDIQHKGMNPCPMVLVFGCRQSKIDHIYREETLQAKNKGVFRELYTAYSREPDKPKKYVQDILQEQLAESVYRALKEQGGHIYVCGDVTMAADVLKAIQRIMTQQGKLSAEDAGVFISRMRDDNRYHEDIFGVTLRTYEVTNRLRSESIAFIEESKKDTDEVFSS
How it was run: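 Human recombinant nNOS expressed in SF9 cells, incubated with test compound, 10 nM [3H]arginine and [14C]citrulline (80–120 nM) internal standard in 50 mM Hepes for 1 h at 37 °C. Cofactors were β-NADP+, G6P, MgCl2, G6P dehydrogenase, FAD, FMN, BH4, 25 nM calmodulin, 0.5 mM CaCl2 and 3.5 mM glutathione. After MES stop and cation-exchange filtration, [3H]citrulline was counted; background came from 10 µM AMT.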

[5] = target: T1, Nitric oxide synthase, inducible; experiment: Inhibition of cytokine-induced iNOS activity in human DLD1 cells after 24 hrs; assay type: cell-based, DLD-1
How it was run: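 DLD-1 cells were seeded 3 days ahead, then given fresh medium with 20 ng/mL IFNγ, 4 ng/mL TNFα, 2 ng/mL IL1β and 1 mM L-arginine. Compound titrations in 50 mM Hepes pH 7.4 were added at eight concentrations for 24 h at 37 °C, 5% CO2. Nitrite was read with Griess reagent at 540 nm.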

Nitric oxide synthase 1 [6] = target: T3, Nitric oxide synthase 1; experiment: Inhibition of human nNOS expressed in insect SF9 cells after 1 hr
Nitric oxide synthase 3 = target: T4, Nitric oxide synthase 3 (Homo sapiens, UniProt P29474); experiment: Inhibition of human eNOS expressed in insect SF9 cells after 1 hr
T4 sequence (P29474 whole entry): T2 sequence (whole entry)
How it was run: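 Human recombinant eNOS from SF9 cells, tested at eight concentrations. Conditions: 10 nM [3H]arginine with NADP+/G6P/G6PDH, MgCl2, FAD, FMN, BH4, plus 25 nM calmodulin, 0.5 mM CaCl2 and 3.5 mM glutathione, in 50 mM Hepes for 1 h at 37 °C. Citrulline was resin-separated and counted, with AMT background. IC50 from one-site fit, geometric mean of ≥3 runs.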

[7] = target: T1, Nitric oxide synthase, inducible; experiment: Inhibition of human iNOS expressed in human DLD1 cells at 10 uM after 1 hr; assay type: cell-based; conditions: DLD-1

T1 sequence (P35228 whole entry): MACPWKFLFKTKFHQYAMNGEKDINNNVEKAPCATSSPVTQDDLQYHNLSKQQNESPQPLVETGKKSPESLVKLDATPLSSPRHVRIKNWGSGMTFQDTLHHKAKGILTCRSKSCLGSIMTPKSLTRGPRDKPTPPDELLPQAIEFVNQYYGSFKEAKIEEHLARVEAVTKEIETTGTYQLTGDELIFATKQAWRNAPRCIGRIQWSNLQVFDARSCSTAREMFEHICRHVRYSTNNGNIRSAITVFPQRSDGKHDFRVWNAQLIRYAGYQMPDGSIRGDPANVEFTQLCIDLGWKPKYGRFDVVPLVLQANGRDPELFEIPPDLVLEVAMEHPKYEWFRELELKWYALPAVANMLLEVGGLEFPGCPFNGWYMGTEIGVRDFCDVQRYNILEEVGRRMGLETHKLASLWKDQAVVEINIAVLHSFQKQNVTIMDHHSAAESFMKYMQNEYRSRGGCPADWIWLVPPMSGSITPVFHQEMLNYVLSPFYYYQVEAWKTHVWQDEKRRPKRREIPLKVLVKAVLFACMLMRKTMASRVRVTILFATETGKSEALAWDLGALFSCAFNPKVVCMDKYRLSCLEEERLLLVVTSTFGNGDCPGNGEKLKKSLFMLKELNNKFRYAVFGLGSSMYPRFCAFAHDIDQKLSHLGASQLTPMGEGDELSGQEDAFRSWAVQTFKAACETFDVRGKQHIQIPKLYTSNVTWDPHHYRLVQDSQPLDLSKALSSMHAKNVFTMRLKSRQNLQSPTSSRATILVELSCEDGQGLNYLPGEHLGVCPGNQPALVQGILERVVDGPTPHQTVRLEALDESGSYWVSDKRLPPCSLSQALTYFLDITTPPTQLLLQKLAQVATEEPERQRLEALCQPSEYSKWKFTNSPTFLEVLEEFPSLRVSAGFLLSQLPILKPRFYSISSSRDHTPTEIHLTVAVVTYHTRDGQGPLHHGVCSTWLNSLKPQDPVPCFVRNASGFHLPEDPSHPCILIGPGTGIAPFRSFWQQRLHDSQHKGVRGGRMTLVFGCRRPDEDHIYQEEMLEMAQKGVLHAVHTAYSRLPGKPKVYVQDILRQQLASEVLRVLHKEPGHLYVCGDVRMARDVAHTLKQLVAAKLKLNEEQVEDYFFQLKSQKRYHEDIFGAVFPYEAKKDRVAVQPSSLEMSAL

| Compound | inhibition [1] [%] | IC50 [2] [nM] | inhibition [3] [%] | Ratio IC50 (Homo sapiens) | inhibition (Nitric oxide synthase 1 [4]) [%] | IC50 [5] [µM] | IC50 (Nitric oxide synthase 1 [6]) [nM] | IC50 (Nitric oxide synthase 3) [nM] | inhibition [7] [%] |
| --- | --- | --- | --- | --- | --- | --- | --- | --- | --- |
| COc1ccc(C#N)c(CN(C)C2CCN(C)CC2)c1 | < 15 | 5100 |  |  |  |  |  |  |  |
| N#Cc1ccc(Cl)cc1CN(c1ccccc1)C1CCNCC1 |  | 660 | 0 | > 15 | 33 | 8 |  |  |  |
| CC(C)CN(Cc1cc(Cl)ccc1C#N)[C@H]1CCCNC1 |  | 330 | 0 | > 25 |  | 0.57 | 5300 |  |  |
| N#Cc1ccc(C(=O)N2CCC3(CC2)N=C(N)c2c(F)ccc(F)c2N3)cn1 |  |  | < 15 |  |  |  |  |  |  |
| CC(=N)NCCSCC[C@H](N)C(=O)O [GW-274150] | 26 | 220 | < 15 | > 45 |  |  | 8400 |  |  |
| CCCN1CCC(N(C)Cc2cc(Cl)ccc2C#N)CC1 |  | 670 |  | 2 |  | 4.4 | 810 | 1100 |  |
| CN(Cc1cc(Cl)ccc1C#N)C1CCN(CC2CC2)CC1 |  | 250 |  | 3 |  | 3.5 | 530 | 860 |  |
| CN1CCC(N(C)Cc2cc([N+](=O)[O-])ccc2Cl)CC1 | < 15 |  |  |  |  |  |  |  | < 15 |
| CN1CCC(N(C)Cc2ccccc2)CC1 | < 15 |  |  |  |  |  |  |  | < 15 |
| CN1CCC(N(C)Cc2ccccc2[N+](=O)[O-])CC1 | < 15 |  |  |  |  |  |  |  | < 15 |
| CN(Cc1cc(Cl)ccc1C#N)C1CCN(CCc2ccccc2)CC1 |  | 300 |  | 1 |  | 3.3 | 150 | 220 |  |
| CC(C)CN1CCC(N(C)Cc2cc(Cl)ccc2C#N)CC1 |  | 400 |  | 1 |  | 3.2 | 600 | 540 |  |
| CN1CCC(N(C)Cc2cc(Cl)ccc2C(F)(F)F)CC1 | 48 | 700 |  | 2 |  |  | 780 | 1400 |  |
| CC(C)N(Cc1cc(Cl)ccc1C#N)C1CCNCC1 |  | 32 |  | 18 |  | 0.38 | 190 | 570 |  |
| N#Cc1ccc(Cl)cc1CN(CC1CC1)C1CCNCC1 |  | 160 |  | 13 |  | 1.4 | 748 | 2100 |  |
| CCCCN(Cc1cc(Cl)ccc1C#N)C1CCNCC1 |  | 570 |  |  |  | 5 |  |  |  |
| CC(C)CN(Cc1cc(Cl)ccc1C#N)[C@H]1CCCN(C)C1 |  | 720 | 0 | > 50 |  | 0.32 | 6500 |  |  |
| CN1CCC(N(C)Cc2cc(Cl)ccc2C#N)CC1 |  | 290 |  | 3 |  | 3.7 | 540 | 770 |  |

| Compound | inhibition [1] [%] | IC50 [2] [nM] | inhibition [3] [%] | Ratio IC50 (Homo sapiens) | inhibition (Nitric oxide synthase 1 [4]) [%] | IC50 [5] [µM] | IC50 (Nitric oxide synthase 1 [6]) [nM] | IC50 (Nitric oxide synthase 3) [nM] | inhibition [7] [%] |
| --- | --- | --- | --- | --- | --- | --- | --- | --- | --- |
| CN1CCC(N(C)Cc2cc(Cl)ccc2[N+](=O)[O-])CC1 |  | 90 |  | 2 |  | 1.1 | 80 | 180 |  |
| CC(=N)NCCCC[C@H](N)C(=O)O [L-NIL] |  | 280 |  | 9 |  | 31 | 6000 | 2500 |  |
| CN1CCC(N(C)Cc2cc(Cl)ccc2Br)CC1 | 51 | 420 |  | 2 |  |  | 590 | 820 |  |
| CN(Cc1cc(Cl)ccc1C#N)C1CCNCC1 |  | 330 |  | 3 |  | 5.9 | 350 | 1100 |  |
| CC(C)CN(Cc1cc(Cl)ccc1C#N)[C@@H]1CCCNC1 |  | 260 | 23 | > 25 |  | 1.5 | 1200 |  |  |
| CN(Cc1cc(Cl)ccc1C#N)C1CCN(Cc2ccccc2)CC1 |  | 270 |  | 16 |  | 3.5 | 1800 | 4300 |  |
| CN(Cc1cc(Cl)ccc1C#N)C1CCCNCC1 (stereo unspecified) | 31 | 660 |  | 7 |  |  | 1200 | 4400 |  |
| CC(C)CN(Cc1cc(Cl)ccc1C#N)C1CCCNC1 (stereo unspecified) |  | 290 | 15 | > 15 |  | 1.2 | 2500 |  |  |
| CN(Cc1cc(Cl)ccc1C#N)C1CCNC1 (stereo unspecified) | 33 | 1200 |  | 3 |  |  | 1200 | 4000 |  |
| CCCN(Cc1cc(Cl)ccc1C#N)C1CCNCC1 |  | 130 |  | 13 |  | 0.28 | 140 | 1700 |  |
| CN(Cc1cc(Cl)ccc1C#N)C1CCCNC1 (stereo unspecified) |  | 180 |  | 5 |  | 4.4 | 190 | 983 |  |
| CN1CCC(N(C)Cc2cc(Br)ccc2C#N)CC1 |  | 210 |  | 4 |  | 3.7 | 530 | 810 |  |
| N#Cc1ccc(Cl)cc1CN(C1CCCC1)C1CCNCC1 |  | 1500 | 1 | > 7 | 24 | 6.7 |  |  |  |
| CCN1CCC(N(C)Cc2cc(Cl)ccc2C#N)CC1 |  | 370 |  | 1 |  | 4.5 | 370 | 450 |  |
| CCCCN1CCC(N(C)Cc2cc(Cl)ccc2C#N)CC1 |  | 340 |  | 2 |  | 3.8 | 420 | 680 |  |
| CCN(Cc1cc(Cl)ccc1C#N)C1CCNCC1 |  | 100 |  | 10 |  | 0.58 | 360 | 1000 |  |
| CC(C)CN(Cc1cc(Cl)ccc1C#N)[C@@H]1CCCN(C)C1 |  | 470 | 0 | > 15 |  | 0.66 | 4900 |  |  |
| CC(C)CN(Cc1cc(Cl)ccc1C#N)C1CCNCC1 |  | 390 | 20 | > 25 |  | 0.57 | 1900 |  |  |

Source: ChEMBL document CHEMBL1142258, “Discovery of a series of aminopiperidines as novel iNOS inhibitors” (Bioorg Med Chem Lett, 2008)
